Laboratory results reported in ChEMBL document CHEMBL1157526, “Development of novel beta-amyloid probes based on 3,5-diphenyl-1,2,4-oxadiazole” (Bioorg Med Chem, 2008).

The molecules below were run on Kidney (assay: Biodistribution in ddY mouse kidney at 0.5 uCi, iv after 60 mins). Details: in vivo, 1 h.
Type: ADME, organism-based
Outline: (§1)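 Normal male-unspecified ddY mice (5-week-old, 22–25 g) given radioiodinated ligand by tail-vein injection, killed at set times post-injection. Organs removed and weighed, radioactivity counted in a gamma counter. Expressed as % injected dose per gram, stomach as % injected dose per organ. Mean (s.d.) of 3–5 animals per time point.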
Work on COc1ccc(-c2nc(-c3ccc([125I])cc3)no2)cc1 yielded a Drug uptake of 2.95 % ID/g.

These molecules were tested on Pancreas (assay: Biodistribution in ddY mouse pancreas at 0.5 uCi, iv after 60 mins). Details: in vivo, 1 h.
Type: ADME, organism-based
Outline: as §1
COc1ccc(-c2nc(-c3ccc([125I])cc3)no2)cc1 gave a Drug uptake of 1.45 % ID/g.

Each molecule was assayed on Stomach (assay: Biodistribution in ddY mouse stomach at 0.5 uCi, iv after 30 mins). Details: in vivo, 0.5 h.
Type: ADME, organism-based
Outline: as §1
COc1ccc(-c2nc(-c3ccc([125I])cc3)no2)cc1 showed a Drug uptake of 2.46 % ID/organ.

The molecules below were run on Liver (assay: Biodistribution in ddY mouse liver at 0.5 uCi, iv after 10 mins). Details: in vivo.
Type: ADME, organism-based
Outline: as §1
For COc1ccc(-c2nc(-c3ccc([125I])cc3)no2)cc1, the Drug uptake was 9.35 % ID/g.

The molecules below were run on Kidney (assay: Biodistribution in ddY mouse kidney at 0.5 uCi, iv after 30 mins). Details: in vivo, 0.5 h.
Type: ADME, organism-based
Outline: as §1
COc1ccc(-c2nc(-c3ccc([125I])cc3)no2)cc1 gave a Drug uptake of 3.85 % ID/g.

Each molecule was assayed on Pancreas (assay: Biodistribution in ddY mouse pancreas at 0.5 uCi, iv after 10 mins). Details: in vivo.
Type: ADME, organism-based
Outline: as §1
COc1ccc(-c2nc(-c3ccc([125I])cc3)no2)cc1 showed a Drug uptake of 4.94 % ID/g.

These molecules were tested on Intestine (assay: Biodistribution in ddY mouse intestine at 0.5 uCi, iv after 30 mins). Details: in vivo, 0.5 h.
Type: ADME, organism-based
Outline: as §1
COc1ccc(-c2nc(-c3ccc([125I])cc3)no2)cc1 gave a Drug uptake of 6.62 % ID/g.

Each molecule was assayed on Blood (assay: Biodistribution in ddY mouse blood at 0.5 uCi, iv after 10 mins). Details: in vivo.
Type: ADME, organism-based
Outline: as §1
For COc1ccc(-c2nc(-c3ccc([125I])cc3)no2)cc1, the Drug uptake was 1.63 % ID/g.

Each molecule was assayed on Brain (assay: Biodistribution in ddY mouse brain at 0.5 uCi, iv after 60 mins). Details: in vivo, 1 h.
Type: ADME, organism-based
Outline: as §1
COc1ccc(-c2nc(-c3ccc([125I])cc3)no2)cc1 showed a Drug uptake of 2.01 % ID/g.

Each molecule was assayed on Spleen (assay: Biodistribution in ddY mouse spleen at 0.5 uCi, iv after 60 mins). Details: in vivo, 1 h.
Type: ADME, organism-based
Outline: as §1
COc1ccc(-c2nc(-c3ccc([125I])cc3)no2)cc1 showed a Drug uptake of 1.34 % ID/g.

The molecules below were run on Spleen (assay: Biodistribution in ddY mouse spleen at 0.5 uCi, iv after 30 mins). Details: in vivo, 0.5 h.
Type: ADME, organism-based
Outline: as §1
COc1ccc(-c2nc(-c3ccc([125I])cc3)no2)cc1 gave a Drug uptake of 2.13 % ID/g.

The molecules below were run on Kidney (assay: Biodistribution in ddY mouse kidney at 0.5 uCi, iv after 2 mins). Details: in vivo.
Type: ADME, organism-based
Outline: as §1
COc1ccc(-c2nc(-c3ccc([125I])cc3)no2)cc1 showed a Drug uptake of 8.77 % ID/g.

These molecules were tested on Liver (assay: Biodistribution in ddY mouse liver at 0.5 uCi, iv after 2 mins). Details: in vivo.
Type: ADME, organism-based
Outline: as §1
In the case of COc1ccc(-c2nc(-c3ccc([125I])cc3)no2)cc1, the Drug uptake is reported as 11.92 % ID/g.

These molecules were tested on Stomach (assay: Biodistribution in ddY mouse stomach at 0.5 uCi, iv after 60 mins). Details: in vivo, 1 h.
Type: ADME, organism-based
Outline: as §1
Molecule COc1ccc(-c2nc(-c3ccc([125I])cc3)no2)cc1 has a Drug uptake of 3.16 % ID/organ.

What follows are molecules tested on Heart (assay: Biodistribution in ddY mouse heart at 0.5 uCi, iv after 30 mins). Details: in vivo, 0.5 h.
Type: ADME, organism-based
Outline: as §1
COc1ccc(-c2nc(-c3ccc([125I])cc3)no2)cc1 was tested, and the Drug uptake was 1.84 % ID/g.

These molecules were tested on Spleen (assay: Biodistribution in ddY mouse spleen at 0.5 uCi, iv after 2 mins). Details: in vivo.
Type: ADME, organism-based
Outline: as §1
Work on COc1ccc(-c2nc(-c3ccc([125I])cc3)no2)cc1 yielded a Drug uptake of 4.41 % ID/g.

The molecules below were run on Liver (assay: Biodistribution in ddY mouse liver at 0.5 uCi, iv after 30 mins). Details: in vivo, 0.5 h.
Type: ADME, organism-based
Outline: as §1
COc1ccc(-c2nc(-c3ccc([125I])cc3)no2)cc1 was tested, and the Drug uptake was 6.13 % ID/g.

The molecules below were run on Stomach (assay: Biodistribution in ddY mouse stomach at 0.5 uCi, iv after 10 mins). Details: in vivo.
Type: ADME, organism-based
Outline: as §1
In the case of COc1ccc(-c2nc(-c3ccc([125I])cc3)no2)cc1, the Drug uptake is reported as 1.64 % ID/organ.

These molecules were tested on Blood (assay: Biodistribution in ddY mouse blood at 0.5 uCi, iv after 30 mins). Details: in vivo, 0.5 h.
Type: ADME, organism-based
Outline: as §1
Molecule COc1ccc(-c2nc(-c3ccc([125I])cc3)no2)cc1 has a Drug uptake of 1.23 % ID/g.

These molecules were tested on Pancreas (assay: Biodistribution in ddY mouse pancreas at 0.5 uCi, iv after 30 mins). Details: in vivo, 0.5 h.
Type: ADME, organism-based
Outline: as §1
Molecule COc1ccc(-c2nc(-c3ccc([125I])cc3)no2)cc1 has a Drug uptake of 2.84 % ID/g.

These molecules were tested on Blood (assay: Biodistribution in ddY mouse blood at 0.5 uCi, iv after 2 mins). Details: in vivo.
Type: ADME, organism-based
Outline: as §1
Work on COc1ccc(-c2nc(-c3ccc([125I])cc3)no2)cc1 yielded a Drug uptake of 1.96 % ID/g.

These molecules were tested on Intestine (assay: Biodistribution in ddY mouse intestine at 0.5 uCi, iv after 60 mins). Details: in vivo, 1 h.
Type: ADME, organism-based
Outline: as §1
Molecule COc1ccc(-c2nc(-c3ccc([125I])cc3)no2)cc1 has a Drug uptake of 8.21 % ID/g.

These molecules were tested on Brain (assay: Biodistribution in ddY mouse brain at 0.5 uCi, iv after 30 mins). Details: in vivo, 0.5 h.
Type: ADME, organism-based
Outline: as §1
Work on COc1ccc(-c2nc(-c3ccc([125I])cc3)no2)cc1 yielded a Drug uptake of 2.82 % ID/g.

What follows are molecules tested on Heart (assay: Biodistribution in ddY mouse heart at 0.5 uCi, iv after 10 mins). Details: in vivo.
Type: ADME, organism-based
Outline: as §1
Work on COc1ccc(-c2nc(-c3ccc([125I])cc3)no2)cc1 yielded a Drug uptake of 4.44 % ID/g.

The molecules below were run on Liver (assay: Biodistribution in ddY mouse liver at 0.5 uCi, iv after 60 mins). Details: in vivo, 1 h.
Type: ADME, organism-based
Outline: as §1
Molecule COc1ccc(-c2nc(-c3ccc([125I])cc3)no2)cc1 has a Drug uptake of 4.44 % ID/g.

These molecules were tested on Pancreas (assay: Biodistribution in ddY mouse pancreas at 0.5 uCi, iv after 2 mins). Details: in vivo.
Type: ADME, organism-based
Outline: as §1
For COc1ccc(-c2nc(-c3ccc([125I])cc3)no2)cc1, the Drug uptake was 4.55 % ID/g.

These molecules were tested on Heart (assay: Biodistribution in ddY mouse heart at 0.5 uCi, iv after 2 mins). Details: in vivo.
Type: ADME, organism-based
Outline: as §1
In the case of COc1ccc(-c2nc(-c3ccc([125I])cc3)no2)cc1, the Drug uptake is reported as 11.3 % ID/g.

The molecules below were run on Intestine (assay: Biodistribution in ddY mouse intestine at 0.5 uCi, iv after 2 mins). Details: in vivo.
Type: ADME, organism-based
Outline: as §1
COc1ccc(-c2nc(-c3ccc([125I])cc3)no2)cc1 was tested, and the Drug uptake was 1.7 % ID/g.

What follows are molecules tested on Blood (assay: Biodistribution in ddY mouse blood at 0.5 uCi, iv after 60 mins). Details: in vivo, 1 h.
Type: ADME, organism-based
Outline: as §1
For COc1ccc(-c2nc(-c3ccc([125I])cc3)no2)cc1, the Drug uptake was 1.12 % ID/g.

What follows are molecules tested on Heart (assay: Biodistribution in ddY mouse heart at 0.5 uCi, iv after 60 mins). Details: in vivo, 1 h.
Type: ADME, organism-based
Outline: as §1
With COc1ccc(-c2nc(-c3ccc([125I])cc3)no2)cc1 the Drug uptake was 1.35 % ID/g.

These molecules were tested on Stomach (assay: Biodistribution in ddY mouse stomach at 0.5 uCi, iv after 2 mins). Details: in vivo.
Type: ADME, organism-based
Outline: as §1
COc1ccc(-c2nc(-c3ccc([125I])cc3)no2)cc1 gave a Drug uptake of 0.62 % ID/organ.

What follows are molecules tested on Brain (assay: Biodistribution in ddY mouse brain at 0.5 uCi, iv after 10 mins). Details: in vivo.
Type: ADME, organism-based
Outline: as §1
For COc1ccc(-c2nc(-c3ccc([125I])cc3)no2)cc1, the Drug uptake was 2.76 % ID/g.

What follows are molecules tested on Kidney (assay: Biodistribution in ddY mouse kidney at 0.5 uCi, iv after 10 mins). Details: in vivo.
Type: ADME, organism-based
Outline: as §1
COc1ccc(-c2nc(-c3ccc([125I])cc3)no2)cc1 gave a Drug uptake of 6.22 % ID/g.

Each molecule was assayed on Spleen (assay: Biodistribution in ddY mouse spleen at 0.5 uCi, iv after 10 mins). Details: in vivo.
Type: ADME, organism-based
Outline: as §1
In the case of COc1ccc(-c2nc(-c3ccc([125I])cc3)no2)cc1, the Drug uptake is reported as 3.62 % ID/g.

What follows are molecules tested on Intestine (assay: Biodistribution in ddY mouse intestine at 0.5 uCi, iv after 10 mins). Details: in vivo.
Type: ADME, organism-based
Outline: as §1
Molecule COc1ccc(-c2nc(-c3ccc([125I])cc3)no2)cc1 has a Drug uptake of 3.53 % ID/g.

What follows are molecules tested on Brain (assay: Biodistribution in ddY mouse brain at 0.5 uCi, iv after 2 mins). Details: in vivo.
Type: ADME, organism-based
Outline: as §1
For COc1ccc(-c2nc(-c3ccc([125I])cc3)no2)cc1, the Drug uptake was 2.06 % ID/g.
